Results published in ChEMBL document CHEMBL4017546, “Small-Molecule Inhibitors of the CD40-CD40L Costimulatory Protein-Protein Interaction” (J Med Chem, 2017).
≈ marks a conversion by molar mass, not a printed value. Calls of active or inactive are those of the source. No cut-off for these calls is given here.

Key:
CD40-CD40L [1] = molecular target: T1, CD40-CD40L (Homo sapiens, UniProt P25942+P29965); experiment: Inhibition of human Fc-conjugated CD40/FLAG-tagged biotinylated CD40L costimulatory protein-protein interaction incubated for 1 hr by ELISA-type assay
CD40-CD40L [2] = molecular target: T1, CD40-CD40L; experiment: Inhibition of interaction of CD40 (unknown origin) transfected in HEK Blue cells with recombinant human CD40L assessed as reduction in CD40L-induced NF-kappaB activation after 18 hrs by spectrophotometry based SEAP reporter gene assay; format: cell-based
[3] = molecular target: MAC1-CD40L (Homo sapiens) (UniProt P05107+P11215+P29965); experiment: Inhibition of human Fc-conjugated Mac1/FLAG-tagged biotinylated CD40L protein-protein interaction incubated for 1 hr by ELISA-type assay
Sequence of MAC1-CD40L (Homo sapiens) (P05107 whole entry, looked up, other chains not shown): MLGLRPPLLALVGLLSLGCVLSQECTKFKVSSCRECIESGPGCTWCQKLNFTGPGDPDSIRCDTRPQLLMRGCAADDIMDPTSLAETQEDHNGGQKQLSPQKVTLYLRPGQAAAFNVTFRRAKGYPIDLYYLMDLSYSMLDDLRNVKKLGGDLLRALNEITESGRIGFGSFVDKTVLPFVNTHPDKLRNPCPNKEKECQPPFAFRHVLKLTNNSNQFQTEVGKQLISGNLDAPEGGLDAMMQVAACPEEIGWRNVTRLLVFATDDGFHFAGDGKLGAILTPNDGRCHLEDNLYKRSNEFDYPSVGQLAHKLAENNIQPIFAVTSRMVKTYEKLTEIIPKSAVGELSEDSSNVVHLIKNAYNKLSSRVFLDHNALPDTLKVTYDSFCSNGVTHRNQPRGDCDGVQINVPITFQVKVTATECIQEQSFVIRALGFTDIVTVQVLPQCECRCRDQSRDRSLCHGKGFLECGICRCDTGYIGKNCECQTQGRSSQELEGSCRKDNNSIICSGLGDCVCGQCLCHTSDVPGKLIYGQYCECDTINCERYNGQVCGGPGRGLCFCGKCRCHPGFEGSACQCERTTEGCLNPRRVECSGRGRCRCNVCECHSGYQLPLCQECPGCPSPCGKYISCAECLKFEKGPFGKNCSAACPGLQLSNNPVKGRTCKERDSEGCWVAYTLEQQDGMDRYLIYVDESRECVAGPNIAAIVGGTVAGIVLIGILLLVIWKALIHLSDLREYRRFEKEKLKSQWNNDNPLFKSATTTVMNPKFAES
Sequence of MAC1-CD40L (Homo sapiens) (P29965 whole entry, looked up, other chains not shown): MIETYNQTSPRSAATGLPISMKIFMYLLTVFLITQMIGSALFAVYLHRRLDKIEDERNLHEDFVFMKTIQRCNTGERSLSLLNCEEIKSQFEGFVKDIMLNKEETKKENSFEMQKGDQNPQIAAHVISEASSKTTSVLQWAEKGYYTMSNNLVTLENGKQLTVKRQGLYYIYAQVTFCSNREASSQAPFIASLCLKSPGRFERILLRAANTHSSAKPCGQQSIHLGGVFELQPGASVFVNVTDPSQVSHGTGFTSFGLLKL
How it was run: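 Fc-conjugated Mac-1 coated overnight at 4°C at 0.4 µg/mL; blocked with PBS/Tween/BSA. FLAG-tagged CD40L at 0.2 µg/mL added with graded compound in HEPES binding buffer (pH 7.2) for 1 h. Detection with anti-FLAG HRP/TMB at 450 nm. Data converted to percent inhibition and fitted to a log inhibitor curve.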

Mus musculus [4] = experiment: Toxicity in C57BL6 mouse implanted with BALB/c mouse skin graft at 30 mg/kg, sc administered daily for 2 weeks; format: organism-based; settings: in vivo, 336 h
How it was run: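 C57BL/6 recipients carried full-thickness BALB/c ear skin grafts on the dorsal thorax. They received CTLA4-Ig 250 μg on days 0, 2, 4 and 6, plus compound at 30 mg/kg s.c. daily in 20% w/v HPβCD over two weeks, and were watched for signs of toxicity. 5–8 mice per group.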

Salmonella typhimurium = experiment: Mutagenicity in Salmonella typhimurium TA100 up to 500 uM measured daily up to day 6 by Ames test; format: toxicity; settings: salmonella enterica subsp. enterica serovar typhimurium
How it was run: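 Muta-Chromplate Ames format with S. typhimurium TA-100, reconstituted and grown overnight (16–18 h) at 37°C, then added to reaction mixture with compound at 0.1 to 500 μM (DMSO ≤2.5% final). Plated one plate per condition, incubated at 37°C, positive wells counted daily. Controls were background, NaN3 positive and sterility plates; significance from the manufacturer's tables.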

[5] = Solubility of the compound in water; format: physicochemical; settings: buffer
How it was run: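 Saturated solution in distilled water, concentration measured by C18 HPLC (60:40 water:acetonitrile, 2.0 mM ammonium acetate, UV 254 nm). Calibration standards were made from known amounts dissolved in 20% w/v aqueous HPβCD. Compounds were tested as triethylamine salts unless stated otherwise.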

[6] = Inhibition of human Fc-conjugated TNF-R/FLAG-tagged biotinylated TNFalpha protein-protein interaction incubated for 1 hr by ELISA-type assay
Mus musculus [7] = experiment: In vivo inhibition of alloantigen-induced T cell response in sc dosed BALB/c mouse injected with DBA-2 mouse splenocytes assessed as reduction in splenocyte-mediated increase in draining popliteal lymph node cells administered as bid from 1 day before alloantigen challenge to 3 days post alloantigen challenge; format: functional, organism-based
How it was run: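 Female BALB/c recipients (10–12 weeks) got a footpad injection of 1 × 10^7 splenocytes from male DBA-2 donors. Compound given s.c. at 20–60 mg/kg b.i.d. from day -1 to 3 in 20% HPβCD; MR-1 anti-CD40L (20 mg/kg, days -1 and 0) as positive control. Draining popliteal nodes taken 3 days after challenge and cells counted; n = 3–4 per group, mean ± SD.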

THP-1 [8] = experiment: Cytotoxicity against human THP1 cells assessed as reduction in cell viability at 100 uM after 48 hrs by MTT assay; format: cell-based; settings: thp-1, 48 h
How it was run: (§1)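 THP-1 cells grown in RPMI-1640 with 10% FBS, starved 24 h in FBS-free medium, then seeded at 50,000 cells/well with compounds diluted in the same medium. Incubated 48 h at 37°C, MTT added for a further half hour, formazan read at 490 nm. Data converted to percent inhibition; duplicate or triplicate wells, at least three independent experiments.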

CD40-CD40L [9] = molecular target: T1, CD40-CD40L; experiment: Inhibition of interaction of CD40 in human B cells with recombinant human CD40L assessed as reduction in CD40L-induced cell proliferation after 48 hrs by BrdU incorporation-based ELISA
How it was run: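 CD19+ B cells from healthy-donor PBMC (magnetic bead selection, >90% CD19+) at 2 × 10^5 cells/mL in IMDM with 10% FBS, ITS and rhIL-4 at 0.2 µg/mL. Activated with rhCD154 (MegaCD40L) at 0.1 µg/mL plus graded compound for 48 h. BrdU then added for another 48 h; incorporation read by colorimetric ELISA.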
Target sequence in this assay (P25942 21-277 limits assumed): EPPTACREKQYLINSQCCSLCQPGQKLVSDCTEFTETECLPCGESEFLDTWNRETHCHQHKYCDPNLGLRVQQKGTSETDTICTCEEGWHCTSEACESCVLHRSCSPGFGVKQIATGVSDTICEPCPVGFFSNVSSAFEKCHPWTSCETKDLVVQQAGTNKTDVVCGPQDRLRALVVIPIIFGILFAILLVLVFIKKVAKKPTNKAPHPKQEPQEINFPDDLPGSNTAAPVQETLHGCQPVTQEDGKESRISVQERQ
Target sequence in this assay (P29965 113-261 partner limits assumed): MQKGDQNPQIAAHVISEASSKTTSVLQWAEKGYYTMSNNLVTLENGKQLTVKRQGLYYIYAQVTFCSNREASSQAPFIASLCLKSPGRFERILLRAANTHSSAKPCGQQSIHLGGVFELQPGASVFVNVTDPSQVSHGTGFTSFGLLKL

CD40-CD40L [10] = molecular target: T1, CD40-CD40L; experiment: Inhibition of interaction of CD40 in promoter/enhancer region of aicda-fused Ds-Red reporter transfected human B cells with recombinant human CD40L assessed as reduction in CD40L/IL-4-induced B cell activation by measuring AID expression after 2 days by flow cytometric analysis
How it was run: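 Primary human B cells transduced by spinoculation (1.5 h, 2,500g, 32°C, polybrene 8 µg/mL) with aicda promoter/enhancer–DsRed lentivirus. Cells at 1.25 × 10^5/mL in IMDM with 10% FBS, stimulated with IL-4 and CD40L (each 0.2 µg/mL) plus graded compound for 2 days at 37°C. DsRed read by flow cytometry. Anti-CD40L mAb 33.3 nM and CpG 1 µg/mL as controls; n=3.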

CD40-CD40L [11] = molecular target: T1, CD40-CD40L; experiment: Inhibition of interaction of CD40 in human THP-1 cells with recombinant human CD40L assessed as reduction in CD40L-induced […] upregulation after 48 hrs by DAPI-staining based flow cytometric analysis; format: cell-based
How it was run: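 THP-1 cells serum-starved 24 h, then stimulated with rhCD154 (MegaCD40L) at 0.5 µg/mL plus graded compound in FBS-free RPMI for 48 h at 37°C, 5% CO2. Stained for HLA-DR, then DAPI just before flow cytometry. Marker quantified in live (DAPI-negative) cells.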
Target sequence in this assay (P25942 21-277 limits assumed): as the sequence (P25942 21-277 limits assumed) above
Target sequence in this assay (P29965 113-261 partner limits assumed): as the sequence (P29965 113-261 partner limits assumed) above

[12] = Elimination half life in C57BL6 mouse at 60 mg/kg, sc administered as single dose measured up to 24 hrs by HPLC analysis; format: ADME, organism-based; settings: in vivo, read-out: beta t1/2 (converted)
How it was run: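 Single s.c. dose of 1.6 mg/mouse (~60 mg/kg) in 250 µL 20% w/v HPβCD to male C57BL/6 mice, 10 weeks old (n = 4). Tail blood (50 µL) drawn at 0, 0.5, 1, 2, 4, 6 and 24 h. Plasma quantified by C18 HPLC (60:40 water:acetonitrile with 2.0 mM ammonium acetate, 254 nm), calibration linear over 1 to 500 µg/mL.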

Homo sapiens = organism: Homo sapiens; experiment: Selectivity ratio of IC50 for human Fc-conjugated TNF-R/FLAG-tagged biotinylated TNFalpha protein-protein interaction to IC50 for human Fc-conjugated CD40/FLAG-tagged biotinylated CD40L costimulatory protein-protein interaction
How it was run: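 Cell-free plate binding: TNF-R-Fc and CD40-Fc each coated at 0.3 µg/mL. FLAG-tagged TNF-α or CD40L, each at 0.02 µg/mL, added with graded compound for 1 h in HEPES buffer, pH 7.2. Anti-FLAG HRP/TMB detection at 450 nm. IC50s come from log inhibitor fits.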

THP-1 [13] = experiment: Cytotoxicity against human THP1 cells assessed as reduction in cell viability at 100 to 200 uM after 48 hrs by MTT assay; format: cell-based; settings: thp-1, 48 h; how it was run: as §1
CD40-CD40L [14] = molecular target: T1, CD40-CD40L; experiment: Ratio of IC50 for human Fc-conjugated CD40/FLAG-tagged biotinylated CD40L costimulatory protein-protein interaction in presence of Triton-X 100 to IC50 for human Fc-conjugated CD40/FLAG-tagged biotinylated CD40L costimulatory protein-protein interaction in absence of Triton-X 100; format: protein assay
How it was run: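 CD40-Fc (0.3 µg/mL) coated, FLAG-CD40L (0.02 µg/mL) binding, 1 h, anti-FLAG HRP/TMB read at 450 nm. Run with and without the non-ionic detergent Triton X-100 at 0.01% to test for colloidal aggregation. IC50 taken from log inhibitor vs. response fits in each condition.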
Target sequence in this assay (P25942 21-277 limits assumed): as the sequence (P25942 21-277 limits assumed) above
Target sequence in this assay (P29965 113-261 partner limits assumed): as the sequence (P29965 113-261 partner limits assumed) above

Molecule	IC50 (CD40-CD40L [1])	IC50 (CD40-CD40L [2])	inhibition (CD40-CD40L [2])	inhibition [3]	inhibition (CD40-CD40L [1])	IC50 [6]	Ratio IC50 (Homo sapiens)	also measured
H-VLQWAEKGYYTMSNN-OH	154 µM							
O=C(Nc1ccc2c(O)c(/N=N/c3ccc(/N=N\c4ccc(S(=O)(=O)O)cc4)cc3S(=O)(=O)O)c(S(=O)(=O)O)cc2c1)Nc1ccc2c(O)c(/N=N/c3ccc(/N=N\c4ccc(S(=O)(=O)O)cc4)cc3S(=O)(=O)O)c(S(=O)(=O)O)cc2c1	2.26 µM	42.7 µM	Dose-dependent effect	Active				
COC(=O)c1ccc(C(=O)Nc2ccc(-c3ccc(C(=O)Nc4cccc5cccc(S(=O)(=O)O)c45)cc3)cc2)cc1	0.17 µM	17.1 µM	Dose-dependent effect	Active	Dose-dependent effect	992 µM		Activity (Mus musculus [4]): Non-Toxic; Activity (Salmonella typhimurium): Non-Toxic; solubility [5]: 240 µM (≈ 139 µg/mL); inhibition (Mus musculus [7]): Active; Activity (THP-1 [8]): Non-Toxic; inhibition (CD40-CD40L [9]): Dose-dependent effect; IC50 (CD40-CD40L [10]): 4.5 µM; inhibition (CD40-CD40L [10]): Dose-dependent effect; inhibition (CD40-CD40L [11]): Dose-dependent effect; half-life [12]: 2 h
Nc1ccc(C(=O)Nc2ccc(-c3ccc(C(=O)Nc4cccc5cccc(S(=O)(=O)O)c45)cc3)cc2)cc1	301 µM			Active		887 µM	> 100	Activity (THP-1 [13]): Toxic
O=C(Nc1ccc(-c2ccc(C(=O)Nc3ccc(S(=O)(=O)O)c4ccccc34)cc2)cc1)c1ccc([N+](=O)[O-])cc1	2.33 µM				Dose-dependent effect	479 µM	> 100	
O=C(Nc1ccc(-c2ccc(C(=O)Nc3ccc(C(=O)O)c4ccccc34)cc2)cc1)c1ccc([N+](=O)[O-])cc1	0.36 µM	9.4 µM	Dose-dependent effect	Active	Dose-dependent effect	> 1000 µM		solubility [5]: 17 µM (≈ 9.04 µg/mL); inhibition (CD40-CD40L [9]): Dose-dependent effect; IC50 (CD40-CD40L [10]): 15.9 µM; inhibition (CD40-CD40L [10]): Dose-dependent effect; inhibition (CD40-CD40L [11]): Dose-dependent effect; Activity (THP-1 [13]): Toxic
O=C(Nc1ccc(C(=O)Nc2cccc3cccc(S(=O)(=O)O)c23)cc1)c1ccc([N+](=O)[O-])cc1				Active		> 1000 µM	> 100	
O=C(Nc1ccc(-c2ccc(C(=O)Nc3cccc4cccc(S(=O)(=O)O)c34)cc2)cc1)c1ccc([N+](=O)[O-])cc1	0.31 µM	10.3 µM	Dose-dependent effect	Active	Dose-dependent effect	> 1000 µM		Activity (Salmonella typhimurium): Non-Toxic; solubility [5]: 7 µM (≈ 3.97 µg/mL); Activity (THP-1 [8]): Non-Toxic; inhibition (CD40-CD40L [9]): Dose-dependent effect; IC50 (CD40-CD40L [10]): 13.2 µM; inhibition (CD40-CD40L [10]): Dose-dependent effect; inhibition (CD40-CD40L [11]): Dose-dependent effect
O=C(Nc1ccc(-c2ccc(C(=O)Nc3cccc4cccc(S(=O)(=O)O)c34)cc2)cc1)c1ccc2[nH]nnc2c1	0.99 µM				Dose-dependent effect	> 1000 µM	> 100	
CSCC[C@H](NC(=O)[C@@H](NC(=O)[C@H](Cc1ccc(O)cc1)NC(=O)[C@H](Cc1ccc(O)cc1)NC(=O)CNC(=O)[C@H](CCCCN)NC(=O)[C@H](CCCCN)NC(=O)[C@H](C)NC(=O)[C@H](Cc1c[nH]c2ccccc12)NC(=O)[C@H](CCC(N)=O)NC(=O)[C@H](CC(C)C)NC(=O)[C@@H](N)C(C)C)[C@@H](C)O)C(=O)N[C@@H](CCCCN)C(=O)N[C@@H](CO)C(=O)N[C@@H](CC(N)=O)C(=O)O					inactive			
O=C1OC2(c3ccccc31)c1cc(I)c(O)c(I)c1Oc1c2cc(I)c(O)c1I								Ratio IC50 (CD40-CD40L [14]): 1.04
